Tests used:
HT-29 = experiment: Antitumor activity against human HT29 cell line; assay type: functional
MDA-MB-435 = experiment: Antitumor activity against human MDA-MB-435 cell line; assay type: functional
Summary of the method: (§1)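 Human tumour cell line panel. GI50 is the concentration giving 50% growth inhibition, averaged over at least two determinations. LC50 is the concentration killing 50% of cells in a […] assay.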

HCC 2998 = experiment: Antitumor activity against human HCC2998 cell line; assay type: functional; details: read-out: LC50 (the source's name); summary of the method: as §1
OVCAR-5 = experiment: Antitumor activity against human OVCAR5 cell line; assay type: functional; summary of the method: as §1
UACC-257 = experiment: Antitumor activity against human UACC257 cell line; assay type: functional
Summary of the method: (§2)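 Human tumour cell lines from a selected panel. GI50 is the concentration giving 50% growth inhibition, averaged from at least two determinations. LC50 is the concentration killing 50% of cells in a […] assay.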

NCI-H522 = experiment: Antitumor activity against human NCI-H522 cell line; assay type: functional; summary of the method: as §1
K562 = experiment: Antitumor activity against human K562 cell line; assay type: functional; summary of the method: as §1
SW-620 = experiment: Antitumor activity against human SW620 cell line; assay type: functional; summary of the method: as §2
A549 = experiment: Antitumor activity against human A549 cell line; assay type: functional; summary of the method: as §1
SK-MEL-2 = experiment: Antitumor activity against human SKMEL2 cell line; assay type: functional; summary of the method: as §1
CAKI-1 = experiment: Antitumor activity against human CAKI1 cell line; assay type: functional; summary of the method: as §1
OVCAR-3 = experiment: Antitumor activity against human OVCAR-3 cell line; assay type: functional; summary of the method: as §1
SNB-19 = experiment: Antitumor activity against human SNB19 cell line; assay type: functional; summary of the method: as §1
786-0 = experiment: Antitumor activity against human 7860 cell line; assay type: functional; summary of the method: as §1
L1210 = experiment: Cytotoxicity against mouse L1210 cell line; assay type: cell-based; details: Mus musculus, L1210
Summary of the method: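 Cells grown at 37 °C under 5% CO2 in medium with 2 mM L-glutamine, penicillin, streptomycin and 20% heat-inactivated horse serum. Drug in DMSO (0.5% final) added to exponentially growing cells seeded at 0.8 × 10^5 cells/mL. Coulter counting in quadruplicate at 48 h (L1210) or 96 h (HT-29). IC50 from probit of % growth inhibition versus log dose; four independent runs in triplicate.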

UO-31 = experiment: Antitumor activity against human UO31 cell line; assay type: functional; summary of the method: as §2
COLO 205 = experiment: Antitumor activity against human Colo205 cell line; assay type: functional; summary of the method: as §1
[1] = read-out: LC50 (the source's name)

## CCCCc1c2c(c(C)c3c1C(=O)OC3)Oc1ccccc1O2
HT-29
  GI50: 0.331 µM
HT-29; [1]
  CC50: 100 µM
MDA-MB-435
  GI50: 0.158 µM
MDA-MB-435; [1]
  CC50: 40 µM
HCC 2998
  CC50: 40 µM
OVCAR-5
  GI50: 7.59 µM
OVCAR-5; [1]
  CC50: 100 µM
UACC-257
  GI50: 0.302 µM
UACC-257; [1]
  CC50: 100 µM
NCI-H522
  GI50: 0.234 µM
NCI-H522; [1]
  CC50: 100 µM
K562
  GI50: 0.38 µM
K562; [1]
  CC50: 100 µM
SW-620
  GI50: 0.525 µM
SW-620; [1]
  CC50: 100 µM
A549
  GI50: 0.603 µM
A549; [1]
  CC50: 70 µM
SK-MEL-2
  GI50: 0.363 µM
SK-MEL-2; [1]
  CC50: 100 µM
CAKI-1
  GI50: 26.3 µM
CAKI-1; [1]
  CC50: 100 µM
OVCAR-3
  GI50: 0.525 µM
OVCAR-3; [1]
  CC50: 100 µM
SNB-19
  GI50: 0.589 µM
SNB-19; [1]
  CC50: 100 µM
786-0
  GI50: 0.562 µM
786-0; [1]
  CC50: 50 µM
L1210
  IC50: 2.4 µM
UO-31
  GI50: 2.24 µM
UO-31; [1]
  CC50: 100 µM
COLO 205
  GI50: 0.741 µM
COLO 205; [1]
  CC50: 100 µM

From ChEMBL document CHEMBL1139834, “Synthesis and structure-activity relationships of new benzodioxinic lactones as potential anticancer drugs” (J Med Chem, 2007)
